T cruzi repl: blocks replication of Trypanosoma cruzi; 1.4% of 300,000 active; inhibition, % (concentration not given with the values); T. cruzi beta-gal in NIH3T3, luminescence, 90 h;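 active = mean inhibition across valid replicates above about 55%, limit read from the data; inconclusive = mean below that limit but half or more replicates reach it; inactive = mean below it, under half of replicates reach it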;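 note: signal also drops with host cell toxicity which is not excluded here; higher percent means less beta-gal luminescence so fewer parasites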
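Assay system: NIH/3T3 fibroblasts plus reporter T. cruzi. Amount: NIH/3T3 cells, 5,000 per well. Buffer or medium: DMEM, 2% fetal bovine serum. Doses: compound pinned at 50 nL/well, DMSO. Schedule: ≥90 h infection period, 3 h prior cell attachment. Signal: luminescent β-galactosidase signal after 60 min lysis. Read-out: parasite load inhibition, %.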
Mdm2 MdmX PPI: disrupts the human Mdm2-MdmX interaction; O15151+Q00987; SaOS-2 split-luciferase Mdm2/MdmX complementation, luminescence; inhibition, % at 8 µM; 3% of 330,000 active; AID 485346;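 active = inhibition of at least 50% at 8 µM in the primary screen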
CSC inhib: cancer stem cell inhibition. cancer stem cell-like cells viability, luminescence. inhibition, % at 7.5 µM. 1.1% of 300,000 active. AID 2717; in the data active = inhibition above about 75%; inconclusive = no clear call, values can overlap the other calls; tested in HMLE shEcad cells
SKKanGAS inh: blocks kanamycin growth of S. pyogenes SKKanGAS strain; BacTiter-Glo, 6 h; inhibition, % at 7.5 µM; 1.3% of 300,000 active; AID 1662;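 active = mean replicate score, as percent of positive control median, at least 50; inconclusive = mean below 50 but one replicate at or above 50; inactive = mean and every replicate below 50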;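 note: strain carries kanamycin resistance gene driven by streptokinase promoter and grows in 40 µg/ml kanamycin; loss of luminescence reflects streptokinase promoter inhibition or plain growth inhibition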
Calb FLC: C. albicans growth modulation with fluconazole; C. albicans CaCi-2 + fluconazole, Alamar Blue growth, 48 h; growth inhibition, % (concentration not given with the values); 0.57% of 300,000 active; AID 1979;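 active = growth inhibition above about 58% in most replicates, limit read from the data, passing the limit was not always enough; inconclusive = exactly half the replicates above a set limit; inactive = most replicates below a set limit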;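 note: all wells also contain fluconazole at 8 µg/ml as a sub-toxic cotreatment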
Beta apoptosis: beta cell apoptosis inhibition; INS-1E cytokine-induced death, ATP luminescence, 48 h; percent of positive-control rescue, neutral wells zero; protection from apoptosis, % (test concentration not listed); 0.8% of 300,000 active; AID 435005;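 active = Every replicate reaches about 75%, or at least half do and their mean reaches it too, limit read from the data; inconclusive = At least half of replicates reach the limit but their mean does not; inactive = Under half of replicates reach the limit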;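 note: higher means more ATP so stronger rescue from cytokine killing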
Mdm2 MdmX conf: confirmation of human Mdm2/MdmX interaction inhibitors | shares compounds with Mdm2 MdmX PPI | Mdm2-MdmX binding, luminescent assay | inhibition, % at 8 µM | 55% of 10,000 active; in the data active = inhibition above about 40%
FLuc counter: inhibits full-length luciferase, flagging false Mdm2/MdmX hits | SaOS-2 full-length luciferase counterscreen, luminescence | shares compounds with Mdm2 MdmX PPI | AID 504607 | 77% of 6,200 active | inhibition, % at 8 µM;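 active = mean inhibition at 8 µM reaching about 37%, which flags the compound as non-specific, limit read from the data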;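 note: p53-null SaOS-2 cells with luciferase driven by a doxycycline-inducible promoter; compound on cells about two nights before reading with doxycycline added after day one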
Of the large screens only hits and unclear results are named; the others gave an inactive call (follow-up assays come after a bar, where shown). Sampled rows, rich in hits. Any-hit rate of the full collection: about 5.7%.

COc1cc(/C=C2\SC(N)=NC2=O)ccc1OCC(=O)Nc1ccccc1C	none (no result: T cruzi repl, SKKanGAS inh, Calb FLC)
CCN(c1ccccc1)S(=O)(=O)c1ccc(Cl)c(NC(=O)CN2CCCCCC2)c1	T cruzi repl 60, Mdm2 MdmX PPI 69, CSC inhib inconclusive, Beta apoptosis 104 | Mdm2 MdmX conf inactive
CS(=O)(=O)c1nc(-c2ccc(Br)cc2)cc(-c2ccccc2)c1C#N	Mdm2 MdmX PPI 100.5, CSC inhib 86.0 | Mdm2 MdmX conf 76.1 | FLuc counter 51.5
Cc1ccc(C(=O)N/C(=C/c2ccc(-c3ccc([N+](=O)[O-])cc3)o2)C(=O)NCCCN(C)C)cc1	Mdm2 MdmX PPI 63.6 (no result: Beta apoptosis) | Mdm2 MdmX conf inactive
Cc1c(CN2CCC(C(=O)Nc3cccc(-c4cccc(Cl)c4)c3)CC2)cnn1C	Mdm2 MdmX PPI 58 | Mdm2 MdmX conf inactive
N#Cc1c(NC(=O)C2CC(c3ccccc3Cl)=NO2)sc2c1CCC2 (stereo not drawn)	none
CCOc1ccc2ncc(S(=O)(=O)c3ccccc3)c(N3CCN(c4ccccc4)CC3)c2c1	none
CSc1cccc(NC(=O)c2[nH]c(C)c(C(C)=O)c2C)c1	none (no result: Beta apoptosis)
COc1cccc(N(CC(=O)NC2CCCCC2)C(=O)CCC(=O)Nc2nc(C)cs2)c1	none
Cc1ccc2nc(C)cc(C(=O)N3CCCC(N4CCN(c5ccccc5C)CC4)C3)c2c1 (stereo not drawn)	none
Cc1cccc(N2CCN(C(=O)c3cccc(N4CCCC4=O)c3)C(C)C2)c1 (stereo not drawn)	Mdm2 MdmX PPI 55 | Mdm2 MdmX conf 60 | FLuc counter 50
COc1ccccc1-c1nnc2n1N=C(c1ccc(O)c(O)c1)CS2	Mdm2 MdmX PPI 50, Calb FLC inconclusive | Mdm2 MdmX conf 58 | FLuc counter 140
Cc1cccc(NC(=O)C2CCN(C(=O)c3ccc(Cl)cc3)CC2)n1	none (no result: CSC inhib)
COc1ccc(CCNc2nnc(Sc3nnnn3-c3ccccc3)s2)cc1OC	Mdm2 MdmX PPI 79 | Mdm2 MdmX conf 70 | FLuc counter 83
Cc1cc(OCc2cc(C(=O)N(C)C(C)c3ccccn3)no2)cc(C)c1Cl (stereo not drawn)	none
CCOc1ccc(NC(=O)c2cccc(NC(C)=O)c2)cc1S(=O)(=O)N1CCCC1	none (no result: T cruzi repl, CSC inhib, SKKanGAS inh, Calb FLC, Beta apoptosis)
CCOc1ccccc1NC(=O)c1csc(C)c1C	none
COc1ccc(/C=C/c2cc[n+](C(=O)Cc3ccccc3)cc2)cc1	Mdm2 MdmX PPI 62.7 (no result: T cruzi repl, SKKanGAS inh) | Mdm2 MdmX conf 52.5 | FLuc counter 44.8
NC(=S)NN=C1c2cc(OCCN3CCOCC3)ccc2-c2ccc(OCCN3CCOCC3)cc21	Mdm2 MdmX PPI 60.1 | Mdm2 MdmX conf inactive
CCOc1ccc(-c2cc(C(=O)Nc3ccc4c(c3)OCCO4)c3ccccc3n2)cc1	Mdm2 MdmX PPI 50 | Mdm2 MdmX conf 40 | FLuc counter 97
CCN1C(=O)[C@H]2[C@H]3CN=C(SCC4CC4)N3[C@@](CC)(C(=O)OC)[C@H]2C1=O	none (no result: T cruzi repl, CSC inhib, SKKanGAS inh, Calb FLC, Beta apoptosis)
Cc1ccc(C(C)C)c(OCc2nn(CC(=O)c3ccc(Cl)cc3)c3[n+]2CCCCC3)c1	T cruzi repl 86, Mdm2 MdmX PPI 97, CSC inhib inconclusive, Beta apoptosis 136 | Mdm2 MdmX conf 74 | FLuc counter inactive
c1ccc(CNc2nc(N3CCN(Cc4ccccc4)CC3)nc3ccccc23)cc1	Mdm2 MdmX PPI 81, CSC inhib 98 | Mdm2 MdmX conf inactive
CC(=O)Nc1ccc(C(=O)Nc2nc(-c3ccccn3)cs2)cc1	none
O=C1c2ccccc2[C@@H]2C[C@H]3O[C@H]3CCN12	none (no result: T cruzi repl, CSC inhib, SKKanGAS inh, Calb FLC, Beta apoptosis)
Cc1ccc2c(c1)Oc1ccc(NC(=O)CCCl)cc1C(=O)N2	Mdm2 MdmX PPI 67, CSC inhib 92 | Mdm2 MdmX conf 68 | FLuc counter 102
O=C(NCc1ccccc1)C1=C[C@@H](C2CC2)C[C@@H](OCc2ccc(CO)cc2)O1	none
O=C(CCCN1C(=O)/C(=C\c2cccs2)SC1=S)Nc1ccccn1	Mdm2 MdmX PPI 70, Calb FLC inconclusive | Mdm2 MdmX conf 64 | FLuc counter 38

Screening results: PubChem, several laboratories
